The target of series [1] is T1, Tryptophan 5-hydroxylase 1 (Homo sapiens, UniProt P17752).
T1 sequence (P17752 whole entry): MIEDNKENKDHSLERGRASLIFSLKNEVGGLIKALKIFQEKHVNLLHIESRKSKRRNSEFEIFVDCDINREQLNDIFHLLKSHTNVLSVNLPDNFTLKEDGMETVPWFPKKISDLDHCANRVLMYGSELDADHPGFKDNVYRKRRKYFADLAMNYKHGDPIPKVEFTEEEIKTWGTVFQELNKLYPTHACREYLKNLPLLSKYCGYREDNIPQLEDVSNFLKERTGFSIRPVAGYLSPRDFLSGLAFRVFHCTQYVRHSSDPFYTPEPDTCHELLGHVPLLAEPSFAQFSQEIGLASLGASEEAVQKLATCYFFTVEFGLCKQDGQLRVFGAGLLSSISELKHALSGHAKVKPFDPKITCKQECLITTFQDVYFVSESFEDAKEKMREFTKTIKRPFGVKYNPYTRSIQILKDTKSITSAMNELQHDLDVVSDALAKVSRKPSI
As to the kind of experiment: Inhibition of human recombinant TPH1 by continuous fluorescence assay. In a few lines:
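Purified recombinant human TPH1 was tested in a continuous fluorescence assay. IC50 was taken from inhibition of enzyme activity.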

The test system of the next series is RBL-2H3. As to the kind of experiment: Inhibition of serotonin biosynthesis in rat RBL2H3 cells after 3 days. In kind it is functional, cell-based. The conditions noted are these: RBL-2H3, 72 h. The gist of the method:
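Serotonin biosynthesis was measured in rat mastocytoma RBL-2H3 cells. EC50 was taken from inhibition of that biosynthesis.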

For series [2], the species on record is Mus musculus. As to the kind of experiment: Reduction of serotonin level in mouse brain. In kind it is functional, organism-based.
For series [3], the system named is Mus musculus. As to the kind of experiment: Reduction of serotonin level in mouse duodenum at 100 mg/kg, po bid for 5 days. In kind it is functional. The arrangement: scale not given: the % may be the effect or the level left. In a few lines:
(§1)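 Mice were dosed at 100 mg/kg twice daily (200 mg/kg/day) for five days, by intraperitoneal injection or oral gavage. 5-HT levels were then measured in blood and intestine (duodenum) and reported as percent decrease.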

Series [4] in a line: Plasma clearance in C57 albino mouse at 1 mg/kg, iv. In kind it is ADME, organism-based. Also noted: dose 1 mg/kg, route intravenous. The gist of the method:
(§2)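 Male C57-albino mice were used in two groups. One group received a single 1 mg/kg intravenous injection and the other a 10 mg/kg oral gavage dose. Plasma levels gave clearance and Vss (iv), and Cmax, AUC and oral bioavailability (po).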

A short description of series [5]: Oral bioavailability in C57 albino mouse at 10 mg/kg. To be noted: in vivo. In kind it is ADME, organism-based. In a few lines:
as §2

Series [6] concerns Mus musculus. As to the kind of experiment: Reduction of serotonin level in mouse blood at 100 mg/kg, ip bid for 5 days. In kind it is functional. The arrangement: scale not given: the % may be the effect or the level left. To be noted: route intraperitoneal. In a few lines: as §1
In series [7] the test system is Mus musculus. As to the kind of experiment: Reduction of serotonin level in mouse duodenum at 100 mg/kg, ip bid for 8 days. In kind it is functional. Also noted: scale not given: the % may be the effect or the level left. To be noted: route intraperitoneal.
The test system of series [8] is Mus musculus. As to the kind of experiment: Reduction of serotonin level in mouse blood at 100 mg/kg, ip bid for 8 days. The conditions noted are these: route intraperitoneal. Also noted: scale not given: the % may be the effect or the level left. In kind it is functional.
The nature of series [9]: Cmax in C57 albino mouse at 10 mg/kg, po. In kind it is ADME, organism-based. Also noted: dose 10 mg/kg, route oral. To be noted: in vivo. The gist of the method: as §2
For series [10], the system named is Mus musculus. As to the kind of experiment: AUC in C57 albino mouse at 10 mg/kg, po. In kind it is ADME, organism-based, Plasma. The arrangement: dose 10 mg/kg, route oral. To be noted: in vivo. The gist of the method: as §2
The subject of series [11] is Mus musculus. As to the kind of experiment: Reduction of serotonin level in mouse duodenum at 100 mg/kg, ip bid for 5 days. In kind it is functional. The arrangement: scale not given: the % may be the effect or the level left. To be noted: route intraperitoneal. The gist of the method: as §1
The test system of series [12] is Mus musculus. As to the kind of experiment: Reduction of serotonin level in mouse blood at 100 mg/kg, po bid for 5 days. Also noted: scale not given: the % may be the effect or the level left. In kind it is functional. In a few lines: as §1
A short description of series [13]: Volume of distribution at steady state in C57 albino mouse at 1 mg/kg, iv. In kind it is ADME, organism-based. Also noted: dose 1 mg/kg, route intravenous. The conditions noted are these: in vivo, read-out: Vdss. The gist of the method:
as §2

The source made the active and inactive calls. No cut-off for these calls is given here. Where only a bound is given, the exact number is not on record here.

Regarding `C[C@H](Nc1nc(N)nc(-c2ccc(C[C@H](N)C(=O)O)cc2)n1)c1ccc2ccccc2c1`, in series [1], the IC50 is 44 nM. Further, the midpoint of the response in the series with RBL-2H3, the EC50, lay at 2800 nM.

With `CC(Nc1nc(N)nc(-c2ccc(C[C@H](N)C(=O)O)cc2)n1)C12CC3CC(CC(C3)C1)C2` (stereo not given in full), in [1], the IC50 was determined as 19 nM. Besides, the response with RBL-2H3 was half-maximal at 820 nM (EC50).

Take `Nc1nc(NCc2ccccc2)nc(-c2ccc(C[C@H](N)C(=O)O)cc2)n1`: the IC50 in series [1] turned out to be 500 nM. In addition, the EC50 in the series with RBL-2H3 was more than 11000 nM.

Compound `Nc1nc(NCc2ccc3ccccc3c2)nc(-c2ccc(C[C@H](N)C(=O)O)cc2)n1` displayed an EC50 in the series on RBL-2H3 of 2100 nM.

As for `CC(C)C(Nc1nc(N)nc(-c2ccc(C[C@H](N)C(=O)O)cc2)n1)c1ccc2ccccc2c1` (stereo not given in full), the IC50 in series [1] came out at 250 nM. This compound showed an EC50 with RBL-2H3 of 5700 nM.

On to `Nc1nc(NCc2ccccc2-c2ccccc2)nc(-c2ccc(C[C@H](N)C(=O)O)cc2)n1`, for which the IC50 in [1] turned out to be 7 nM. The compound further registered an EC50 in the series with RBL-2H3 of 2200 nM.

On to `Cc1ccc(-c2ccc(CNc3nc(N)nc(-c4ccc(C[C@H](N)C(=O)O)cc4)n3)cc2)cc1`, for which, in series [1], the IC50 was 14 nM. Also, the half-maximal effective concentration (EC50) in the series with RBL-2H3 was 2300 nM.

As to `CC(Nc1ncnc(-c2ccc(C[C@H](N)C(=O)O)cc2)n1)c1ccc2ccccc2c1` (stereo not given in full), the IC50 in series [1] was determined as 190 nM. Further, in the series on RBL-2H3, the response was half-maximal at 16200 nM (EC50).

As for `Nc1nc(NCc2ccc(-c3ccccc3)cc2)nc(-c2ccc(C[C@H](N)C(=O)O)cc2)n1`, in series [1], the IC50 amounted to 60 nM. The compound also registered an EC50 with RBL-2H3 of 1800 nM.

Turning to `Nc1nc(NCc2cccc(-c3ccccc3)c2)nc(-c2ccc(C[C@H](N)C(=O)O)cc2)n1`, the IC50 in [1] was found to be 38 nM. This compound gave an EC50 in the series with RBL-2H3 of 1400 nM.

Regarding `Nc1nc(OC(c2ccc3ccccc3c2)C(F)(F)F)nc(-c2ccc(C[C@H](N)C(=O)O)cc2)n1` (stereo not given in full), the IC50 in [1] is 320 nM. In the series with RBL-2H3, this compound registered an EC50 of 9600 nM.

Turning to `Nc1nc(NCc2ccc(Oc3ccccc3)cc2)nc(-c2ccc(C[C@H](N)C(=O)O)cc2)n1`, in series [1], the IC50 was 150 nM. For the same compound, the EC50 in the series with RBL-2H3 came to 3400 nM.

`C[C@@H](Nc1nc(N)nc(-c2ccc(C[C@H](N)C(=O)O)cc2)n1)c1ccc2ccccc2c1`: the outcome in the series listed under Mus musculus [2] was inactive. In addition, the Activity with Mus musculus [3] came out at 38%; in the series with Mus musculus [6] it was 26%; in the series with Mus musculus [7], 57%; in the series with Mus musculus [8] it was 50%; with Mus musculus [11], 37%; in the series with Mus musculus [12], 17%. The clearance in series [4] is 8.33 mL/min/kg. The same compound came in with a bioavailability in series [5] of 5%. This compound showed a concentration giving a half-maximal response (EC50) in the series with RBL-2H3 of 300 nM. The concentration in [9] peaked (Cmax) at 500 nM. This compound also had an AUC in the series with Mus musculus [10] of 1.6 µM·h. Besides, the Vd in series [13] is 0.5 L/kg.

Turning to `Nc1nc(NCC2CCCCC2)nc(-c2ccc(C[C@H](N)C(=O)O)cc2)n1`, the IC50 in series [1] turned out to be 120 nM. Besides, in the series on RBL-2H3, the EC50 was more than 11000 nM.

For `C[C@H](c1ccc2ccccc2c1)N(C)c1nc(N)nc(-c2ccc(C[C@H](N)C(=O)O)cc2)n1`, in series [1], the IC50 was 50 nM. This compound gave an EC50 in the series on RBL-2H3 of 480 nM.

With `N[C@@H](Cc1ccc(-c2nc(NCc3ccc4ccccc4c3)nc(N3CCOCC3)n2)cc1)C(=O)O`, the half-inhibitory concentration (IC50) in series [1] was 15600 nM. For the same compound, the EC50 in the series on RBL-2H3 is more than 40000 nM.

As for `CC(C)(Nc1nc(N)nc(-c2ccc(C[C@H](N)C(=O)O)cc2)n1)c1ccc2ccccc2c1`, in series [1], the 50% inhibitory concentration (IC50) was found to be 55 nM. This compound yielded an EC50 in the series with RBL-2H3 of 1700 nM.

Consider `Nc1nc(NCc2ccc(-c3ccc(C(F)(F)F)cc3)cc2)nc(-c2ccc(C[C@H](N)C(=O)O)cc2)n1`, for which the IC50 in series [1] was 160 nM. Also, the concentration for a half-maximal effect (EC50) with RBL-2H3 came to 4100 nM.

For the compound `CCC(Nc1nc(N)nc(-c2ccc(C[C@H](N)C(=O)O)cc2)n1)c1ccc2ccccc2c1` (stereo not given in full), the IC50 in [1] stood at 150 nM. In the series on RBL-2H3, this compound came in with an EC50 of 2300 nM.

For the compound `CC(C)CC(Nc1nc(N)nc(-c2ccc(C[C@H](N)C(=O)O)cc2)n1)c1ccc2ccccc2c1` (stereo not given in full), the IC50 in series [1] is 120 nM. This compound displayed an EC50 with RBL-2H3 of more than 11000 nM.

For the compound `Cc1ccc(CNc2nc(N)nc(-c3ccc(C[C@H](N)C(=O)O)cc3)n2)cc1C`, the IC50 in series [1] was determined as 100 nM. Moreover, the EC50 with RBL-2H3 is more than 11000 nM.

For `CNc1nc(N[C@H](C)c2ccc3ccccc3c2)nc(-c2ccc(C[C@H](N)C(=O)O)cc2)n1`, the IC50 in series [1] was 610 nM. The midpoint of the response in the series on RBL-2H3, the EC50, lay at 10200 nM.

`Nc1nc(NCc2ccc(C(F)(F)F)cc2)nc(-c2ccc(C[C@H](N)C(=O)O)cc2)n1`: the IC50 in series [1] stood at 120 nM. Besides, the response in the series with RBL-2H3 was half-maximal at 36000 nM (EC50).

In the case of `CC(Nc1nc(N)nc(-c2ccc(C[C@H](N)C(=O)O)cc2)n1)c1ccc(-c2ccccc2)cc1` (stereo not given in full), in [1], the IC50 was determined as 24 nM. Besides, the response in the series on RBL-2H3 was half-maximal at 2500 nM (EC50).

As for `Nc1nc(NC(c2ccc3ccccc3c2)C(F)(F)F)nc(-c2ccc(C[C@H](N)C(=O)O)cc2)n1` (stereo not given in full), the IC50 in series [1] came to 330 nM. This compound came in with an EC50 in the series with RBL-2H3 of 6300 nM.

As a reminder, the IC50 is the concentration that gives 50% inhibition. For orientation: EC50 means the concentration that produces a half-maximal response. Broadly, the clearance is a measure of how efficiently the substance is removed, as volume per time. The term bioavailability denotes the share of a dose that reaches the circulation, judged against a reference dose that is usually intravenous. The Cmax is the highest concentration seen after dosing. A word on the AUC: it is concentration integrated over time.

The values above are taken from ChEMBL document CHEMBL1155300, “Substituted 3-(4-(1,3,5-triazin-2-yl)-phenyl)-2-aminopropanoic acids as novel tryptophan hydroxylase inhibitors” (Bioorg Med Chem Lett, 2009).
